CHO parental Ca: ATP-evoked calcium signal inhibitors, parental CHO, primary screen, counter-screen for OX1R antagonist project, cell-based, fluorescence, Fluo-8 calcium dye | parental CHO-K1, ATP-induced calcium, Fluo-8 fluorescence | inhibition, % at 5.6 µM | 330,000 tested, 0.63% active | AID 463079, 2010;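 active means inhibition above that plate's mean sample inhibition plus 3 SD, cut at about 26% in these data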
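Assay system: untransfected parental CHO cell line. Also added: ATP agonist challenge. Dosing: one dose, 5.6 µM nominal. Measured by: Fluo-8 fluorescence. Read-out: % inhibition. Benchmarks: ATP wells versus no-ATP DMSO wells. Repeats: no replicates.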
OX1R antag-1: antagonists of human orexin 1 receptor (OX1R). Orexin/Hypocretin receptor type 1 (Homo sapiens), O43613. AID 485270, 2010. inhibition, % at 6.6 µM. OX1R-expressing cells, FRET antagonist read-out. 330,000 tested, 1.8% active; in the data active means inhibition mostly above about 38%, no sharp cut-off; inactive means mostly below about 40%
TAAR1 antag: human TAAR1 antagonists, primary screen, Fluo-8 calcium fluorescence, CHO RD-HGA16 cells; Trace amine-associated receptor 1 (Homo sapiens), Q96RJ0; 360,000 tested, 1.5% active; antagonist; AID 624466, 2012; inhibition, % at 3 µM;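 active means inhibition above a per-plate cutoff, the mean inhibition of test compounds on that plate plus 3 SD, cut at about 49% in these data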
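Test system: hTAAR1-expressing CHO RD-HGA16 cells, Gα16-coupled; Probe or stimulus: EC80 β-phenethylamine stimulus; Compound dosing: single nominal final test compound concentration of 3 µM; Timing: 140 s kinetic read after compound, 140 s after agonist; Signal: Fluo-8 calcium-sensitive fluorescence; Measure: % inhibition of agonist calcium response; Controls: DMSO and EC80 PEA controls.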
TAAR1 agonist: human TAAR1 agonists, primary screen, Fluo-8 calcium fluorescence, CHO RD-HGA16 cells; AID 624467, 2012; vehicle wells 0%, saturating PEA agonist 100%; activation, % at 3 µM; 360,000 tested, 0.99% active;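 active means activation above the mean activation of all test compounds in the run plus 3 SD, cut at about 38% in these data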
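Assay system – CHO-derived RD-HGA16 cells with stable Gα16 and human TAAR1 · Compound dosing – one-point dosing at 3 µM (nominal) · Incubation – 17-24 h seeding, 75 min 37 °C dye, 30 min RT · Measured by – kinetic Fluo-8 calcium fluorescence · Control set – DMSO vehicle as 0%, PEA at EC100 as 100% · Repeats – single well for each compound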
NTR1 ag: agonists of human NTR1, primary screen, imaging, U2OS cells, beta-arrestin-GFP, high content | activation, % at 20 µM | 330,000 tested, 0.17% active | NTR1-U2OS beta-arrestin-GFP spot imaging, agonist mode;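 active means activation at or above 40% of the spot to cytoplasm intensity ratio, with at least 20 cells analyzed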
Target sequence (P30989 whole entry, looked up): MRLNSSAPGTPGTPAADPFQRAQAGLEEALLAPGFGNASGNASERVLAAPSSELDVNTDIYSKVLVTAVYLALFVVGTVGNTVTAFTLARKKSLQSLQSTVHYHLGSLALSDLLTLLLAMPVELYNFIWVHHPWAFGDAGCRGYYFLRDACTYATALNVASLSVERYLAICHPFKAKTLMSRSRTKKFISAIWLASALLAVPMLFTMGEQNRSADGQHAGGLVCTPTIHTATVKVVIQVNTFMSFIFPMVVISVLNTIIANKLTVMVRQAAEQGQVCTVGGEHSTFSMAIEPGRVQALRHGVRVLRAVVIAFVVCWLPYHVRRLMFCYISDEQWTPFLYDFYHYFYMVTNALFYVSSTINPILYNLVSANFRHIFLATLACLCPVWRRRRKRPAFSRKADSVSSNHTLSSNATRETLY
OX1R antag-2: OX1R (HCRTR1) antagonists, primary screen, fluorescence, CHO/OX1R cells, Fluo-8 calcium, orexin A | Orexin/Hypocretin receptor type 1 (Homo sapiens), O43613 | Fluo-8 calcium fluorescence | inhibition, % at 5 µM | 330,000 tested, 0.43% active | AID 434989, 2010;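 active means inhibition above its plate's threshold, mean inhibition of all tested compounds on the plate plus 3 SD, cut at about 37% in these data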
A number is an active result. Hits are enriched below; roughly 4% of the tested compounds scored in any of these assays.

`CC(NC(=O)COC(=O)c1cc([N+](=O)[O-])ccc1N1CCOCC1)c1ccccc1` (stereo not given) gave CHO parental Ca inactive, OX1R antag-1 51, TAAR1 antag inactive, TAAR1 agonist inactive, NTR1 ag inactive and OX1R antag-2 inactive.
For O=C(/C=C/c1cccc([N+](=O)[O-])c1)Nc1cccc(NC(=O)c2cccs2)c1 the results were CHO parental Ca inactive, OX1R antag-1 70.4, TAAR1 antag 58.4, TAAR1 agonist inactive, NTR1 ag inactive and OX1R antag-2 inactive.
Screening CCCc1ccc(Oc2c(-c3ccc(O)c(C)c3O)n[nH]c2C)cc1 returned CHO parental Ca 29, OX1R antag-1 inactive, TAAR1 antag inactive, TAAR1 agonist inactive, NTR1 ag inactive and OX1R antag-2 inactive.
`COc1ccc(S(=O)(=O)NCC2CCCN(C(=O)CCC(F)(F)F)C2)cc1` (stereo not given) gave CHO parental Ca inactive, OX1R antag-1 inactive, TAAR1 antag inactive, TAAR1 agonist inactive, NTR1 ag inactive and OX1R antag-2 inactive.
`COc1ccc(NC(=O)C[C@H]2C(=O)N(Cc3ccccc3)C[C@@H]2c2ccc(OC)cc2)cc1` gave TAAR1 antag inactive and TAAR1 agonist inactive.
`CCOc1ccc(NC(=NCc2ccc3c(c2)OCO3)SC2CC(=O)N(c3ccc(OCC)cc3)C2=O)cc1` (stereo not given) gave CHO parental Ca inactive, OX1R antag-1 inactive, TAAR1 antag inactive, TAAR1 agonist inactive, NTR1 ag inactive and OX1R antag-2 inactive.
COc1ccc(NC(=O)Nc2nnc(-c3ccncc3)s2)cc1 was read as CHO parental Ca inactive, OX1R antag-1 inactive, TAAR1 antag 49.0, TAAR1 agonist inactive, NTR1 ag inactive and OX1R antag-2 inactive.
CCOn1c(=O)c[n+]([O-])c2ccccc21 was read as CHO parental Ca inactive, OX1R antag-1 inactive, TAAR1 antag inactive, TAAR1 agonist inactive, NTR1 ag inactive and OX1R antag-2 inactive.
Screening COc1ccc(-c2cnc3c(NC(C)=O)cc(-c4cccc(C(=O)N(C)C)c4)cn23)cc1OC returned TAAR1 antag inactive and TAAR1 agonist inactive.
`O=C(Nc1ccc(Cl)c(Cl)c1)Oc1ccc(NC(=O)c2ccco2)cc1` gave CHO parental Ca 42, OX1R antag-1 inactive, TAAR1 antag inactive, TAAR1 agonist inactive, NTR1 ag inactive and OX1R antag-2 inactive.
COc1ccc(NC(=O)Cc2ccc(-c3ccccc3)cc2)cn1 was read as CHO parental Ca 69, OX1R antag-1 inactive, TAAR1 antag inactive, TAAR1 agonist inactive, NTR1 ag inactive and OX1R antag-2 inactive.
`O=C(NC(=S)NNC(=O)c1ccco1)c1ccccc1` gave CHO parental Ca inactive, OX1R antag-1 inactive, TAAR1 antag inactive, TAAR1 agonist inactive, NTR1 ag inactive and OX1R antag-2 inactive.
`CC(C)(C)C(=O)/C=c1\s/c(=C\c2ccc(-c3ccc([N+](=O)[O-])cc3)o2)c(=O)n1CC(=O)NC(N)=O` gave CHO parental Ca 64, OX1R antag-1 inactive, TAAR1 antag 59, TAAR1 agonist 53, NTR1 ag inactive and OX1R antag-2 71.
`CC(=O)C(C(C)=O)c1c(Cl)c(O)c(O)c2c(C(=O)c3ccccc3)coc12` gave CHO parental Ca inactive, OX1R antag-1 inactive, TAAR1 antag inactive, TAAR1 agonist 39, NTR1 ag inactive and OX1R antag-2 inactive.
COc1cc(=O)n(C)c2ccccc12 was read as CHO parental Ca inactive, OX1R antag-1 inactive, TAAR1 antag inactive, TAAR1 agonist inactive, NTR1 ag inactive and OX1R antag-2 inactive.
[O-][n+]1c2c(c3c4non(O)c4ccc31)CCCC2 was read as CHO parental Ca inactive, OX1R antag-1 54, TAAR1 antag inactive, TAAR1 agonist inactive, NTR1 ag inactive and OX1R antag-2 inactive.
CC(NC(=O)COC(=O)c1ccccc1O)C1CC2CCC1C2 (stereo not given) was read as CHO parental Ca inactive, OX1R antag-1 inactive, TAAR1 antag inactive, TAAR1 agonist inactive, NTR1 ag inactive and OX1R antag-2 inactive.
Fc1cccc(CCN2CCNC[C@@H]2CC2CCCCC2)c1 was read as CHO parental Ca inactive, OX1R antag-1 inactive, TAAR1 antag inactive, TAAR1 agonist 39, NTR1 ag inactive and OX1R antag-2 inactive.
For Cc1cc(C)c(C)c(S(=O)(=O)N2CCC(C(=O)OCC(=O)N3c4ccccc4NC(=O)C3(C)C)CC2)c1C the results were CHO parental Ca inactive, OX1R antag-1 inactive, TAAR1 antag 49, TAAR1 agonist inactive, NTR1 ag inactive and OX1R antag-2 inactive.
`CN(c1ccc(C(=O)N2CCCCC2)cc1)S(C)(=O)=O` gave CHO parental Ca inactive, OX1R antag-1 inactive, TAAR1 antag inactive, TAAR1 agonist inactive, NTR1 ag inactive and OX1R antag-2 inactive.
For O=[n+]1c2c(n([O-])c3cc(F)c(N4CCCC4)cc31)CCC2 the results were CHO parental Ca inactive, OX1R antag-1 68, TAAR1 antag inactive, TAAR1 agonist inactive, NTR1 ag inactive and OX1R antag-2 inactive.
For O=C1NC(c2ccc(Br)cc2)c2c(-c3ccccc3)n[nH]c21 (stereo not given) the results were TAAR1 antag inactive and TAAR1 agonist inactive.
Screening c1ccc(-c2nc(NCc3cccnc3)c3oc4ccccc4c3n2)cc1 returned CHO parental Ca inactive, OX1R antag-1 68.0, TAAR1 antag inactive, TAAR1 agonist inactive, NTR1 ag inactive and OX1R antag-2 inactive.
Cc1c(NC(=O)C(C)c2ccc(CC(C)C)cc2)c(=O)n(-c2ccccc2)n1C (stereo not given) was read as CHO parental Ca inactive, OX1R antag-1 inactive, TAAR1 antag inactive, TAAR1 agonist inactive, NTR1 ag inactive and OX1R antag-2 inactive.
`COc1ccc(NC(=O)CSc2nnc(-c3cccc(O)c3)o2)cc1` gave CHO parental Ca inactive, OX1R antag-1 inactive, TAAR1 antag inactive, TAAR1 agonist 40, NTR1 ag inactive and OX1R antag-2 inactive.
`COc1ccc(C(=O)NNC(=O)CSc2nnc(COc3ccc4ccccc4c3)n2C)cc1` gave CHO parental Ca inactive, OX1R antag-1 inactive, TAAR1 antag inactive, TAAR1 agonist 44, NTR1 ag inactive and OX1R antag-2 inactive.
`O=C(O)c1ccc(N(Cc2ccccc2)S(=O)(=O)c2ccccc2)cc1` gave CHO parental Ca inactive, OX1R antag-1 inactive, TAAR1 antag inactive, TAAR1 agonist inactive, NTR1 ag inactive and OX1R antag-2 inactive.
`O=C1Nc2c(Cl)cc(Cl)cc2C12Nc1ccccc1S2` (stereo not given) gave TAAR1 antag inactive and TAAR1 agonist inactive.
